This note sets out measurements from PMC2857138 (The Journal of Biological Chemistry, 2010).

Assay type in all cases: biochemical
One assay has as its target IP3R3 (Rattus norvegicus, UniProt Q63269). In words: Ca2+ release from stores of permeabilized DT40 cells.
Assay [1] has as its target IP3R2 (Mus musculus, UniProt Q9Z329). Kind of assay: Ca2+ release from stores of permeabilized DT40 cells. The essentials:
(§1)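 DT40 cells lacking all endogenous IP3R genes were stably transfected with the IP3R construct and selected with G418 (2 mg/ml). Intracellular stores were loaded with Mag-fluo-4, and cells were permeabilized with saponin (10 μg/ml) at 20 °C in cytosol-like medium (free Ca²⁺ 220 nM, pH 7.0). After MgATP (1.5 mM) loading reached steady state, IP3 was added with thapsigargin (1 μM). Release was expressed as a fraction of ionomycin (1 μM) release.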

The target in assay [2] is IP3R2 (Mus musculus, UniProt Q9Z329, G1969A/G1971A/G1974A). In words: Ca2+ release from stores of permeabilized DT40-ΔATPB cells. The essentials:
as §1

IP3R3, sequence (Q63269 whole entry): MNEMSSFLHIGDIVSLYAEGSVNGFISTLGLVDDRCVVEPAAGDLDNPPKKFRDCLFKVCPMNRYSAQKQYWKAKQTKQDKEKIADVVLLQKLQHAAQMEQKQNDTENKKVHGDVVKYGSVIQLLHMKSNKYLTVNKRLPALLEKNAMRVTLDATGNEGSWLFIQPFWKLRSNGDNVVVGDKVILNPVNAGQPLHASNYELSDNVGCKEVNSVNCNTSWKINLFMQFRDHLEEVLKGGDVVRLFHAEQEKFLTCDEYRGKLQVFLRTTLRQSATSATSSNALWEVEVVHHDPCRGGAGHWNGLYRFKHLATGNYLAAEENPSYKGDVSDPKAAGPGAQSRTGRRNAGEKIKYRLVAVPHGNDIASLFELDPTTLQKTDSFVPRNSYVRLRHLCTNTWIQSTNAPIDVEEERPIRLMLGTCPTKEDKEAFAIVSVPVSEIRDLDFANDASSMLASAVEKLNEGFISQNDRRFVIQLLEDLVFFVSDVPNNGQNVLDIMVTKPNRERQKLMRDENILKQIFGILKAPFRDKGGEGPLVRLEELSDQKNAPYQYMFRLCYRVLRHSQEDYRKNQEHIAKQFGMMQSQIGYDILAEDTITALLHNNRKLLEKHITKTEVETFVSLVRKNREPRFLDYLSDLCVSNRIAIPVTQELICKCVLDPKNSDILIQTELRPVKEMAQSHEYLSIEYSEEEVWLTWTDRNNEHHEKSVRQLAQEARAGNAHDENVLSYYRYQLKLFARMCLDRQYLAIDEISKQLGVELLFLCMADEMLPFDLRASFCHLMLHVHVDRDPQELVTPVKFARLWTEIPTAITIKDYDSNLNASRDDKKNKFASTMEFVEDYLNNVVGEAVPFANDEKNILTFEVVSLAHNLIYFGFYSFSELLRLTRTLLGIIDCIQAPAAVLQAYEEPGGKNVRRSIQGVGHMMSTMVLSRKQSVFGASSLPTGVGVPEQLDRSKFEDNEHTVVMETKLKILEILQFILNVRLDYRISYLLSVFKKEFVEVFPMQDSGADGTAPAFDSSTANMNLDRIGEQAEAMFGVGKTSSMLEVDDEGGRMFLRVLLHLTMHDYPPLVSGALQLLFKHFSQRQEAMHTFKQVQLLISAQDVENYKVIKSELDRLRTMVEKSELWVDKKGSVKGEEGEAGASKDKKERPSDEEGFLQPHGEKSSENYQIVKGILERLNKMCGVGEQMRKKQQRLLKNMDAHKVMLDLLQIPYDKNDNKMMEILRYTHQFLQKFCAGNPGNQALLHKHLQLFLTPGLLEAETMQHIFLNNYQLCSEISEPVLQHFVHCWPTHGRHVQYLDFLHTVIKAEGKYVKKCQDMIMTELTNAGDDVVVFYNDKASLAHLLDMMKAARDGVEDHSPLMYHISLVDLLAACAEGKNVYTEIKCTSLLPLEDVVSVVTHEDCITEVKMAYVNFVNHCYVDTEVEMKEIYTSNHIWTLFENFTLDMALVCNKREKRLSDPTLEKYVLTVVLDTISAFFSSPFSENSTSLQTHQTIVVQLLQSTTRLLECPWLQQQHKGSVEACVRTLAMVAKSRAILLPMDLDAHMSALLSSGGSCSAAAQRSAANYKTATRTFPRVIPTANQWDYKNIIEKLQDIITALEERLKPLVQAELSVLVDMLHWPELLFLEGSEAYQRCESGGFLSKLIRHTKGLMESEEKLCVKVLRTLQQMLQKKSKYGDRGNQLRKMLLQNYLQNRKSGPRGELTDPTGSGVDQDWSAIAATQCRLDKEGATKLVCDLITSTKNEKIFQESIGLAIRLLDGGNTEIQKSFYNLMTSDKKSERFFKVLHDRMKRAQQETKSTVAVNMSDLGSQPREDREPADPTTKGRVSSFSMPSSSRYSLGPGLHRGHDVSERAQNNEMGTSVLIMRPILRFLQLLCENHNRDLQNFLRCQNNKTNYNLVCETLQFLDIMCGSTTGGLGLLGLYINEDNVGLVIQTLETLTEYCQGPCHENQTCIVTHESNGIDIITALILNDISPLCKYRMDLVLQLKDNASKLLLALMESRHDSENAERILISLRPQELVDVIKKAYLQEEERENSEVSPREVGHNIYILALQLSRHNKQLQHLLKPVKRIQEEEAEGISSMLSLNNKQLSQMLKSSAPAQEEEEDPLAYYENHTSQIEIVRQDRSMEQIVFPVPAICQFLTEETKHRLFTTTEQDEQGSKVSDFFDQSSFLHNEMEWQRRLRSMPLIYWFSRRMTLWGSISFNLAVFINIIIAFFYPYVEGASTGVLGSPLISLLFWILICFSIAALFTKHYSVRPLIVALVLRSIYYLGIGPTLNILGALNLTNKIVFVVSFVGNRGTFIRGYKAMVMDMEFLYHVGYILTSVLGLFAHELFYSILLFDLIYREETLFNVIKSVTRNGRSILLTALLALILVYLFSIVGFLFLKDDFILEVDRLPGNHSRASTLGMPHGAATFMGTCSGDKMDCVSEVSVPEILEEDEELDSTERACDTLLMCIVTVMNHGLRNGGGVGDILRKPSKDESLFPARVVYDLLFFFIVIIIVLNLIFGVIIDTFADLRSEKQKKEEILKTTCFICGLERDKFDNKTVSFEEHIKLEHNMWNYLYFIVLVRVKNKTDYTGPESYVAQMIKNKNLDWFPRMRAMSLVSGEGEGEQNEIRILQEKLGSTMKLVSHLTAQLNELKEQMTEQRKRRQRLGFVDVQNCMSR

As for `O=P(O)(O)O[C@@H]1[C@H](O)[C@H](O)[C@@H](OP(=O)(O)O)[C@H](OP(=O)(O)O)[C@H]1O` [IP3], the EC50 (usually the concentration giving half of the maximal effect) amounted to 255 ± 9 nM on IP3R3, 74 ± 10 nM at IP3R2 [1] and 246 ± 17 nM on IP3R2 [2].
